Measurements published in ChEMBL document CHEMBL4513216, “Probing the Open Global Health Chemical Diversity Library for Multistage-Active Starting Points for Next-Generation Antimalarials” (ACS Infect Dis, 2020).

Assay: Toxicity liver stage against HepG2, at 10uM
Format: cell-based
Design: test concentration 10 uM, cell line HepG2-A16-CD81EGFP
Conditions: human, HepG2-A16-CD81EGFP cells; read-out: INHIBITION
Procedure, shortened: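 Uninfected HepG2-A16-CD81EGFP cells, 3 × 10^3 per well, 1536-well, plated on prespotted compound at 10 μM final, parasite-free screening media added to match infected plates; puromycin 10 μM positive, DMSO 0.5% negative; run in parallel with 48 h PbLuc assay at 37 °C, 5% CO2; viability by CellTiter-Glo luminescence, normalized to controls.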

CCN(CC)C1(Cc2cc(COC)on2)COC1
cytotoxicity at 10 µM: -2.45%

Nc1cccnc1N1CCC(c2ccccc2)CC1
cytotoxicity at 10 µM: -5.2%

O=C(CC1NC(N2CCc3ccccc32)=NC1=O)Nc1ccccc1 (stereo not given)
cytotoxicity at 10 µM: -1.3%

Cc1cc(C(=O)N2CC[C@@H]3CN(CCC(C)C)S(=O)(=O)[C@@H]3CC2)no1
cytotoxicity at 10 µM: 1.58%

CCCn1cc(CN2CCOCC2c2[nH]ncc2C)cn1 (stereo not given)
cytotoxicity at 10 µM: 0.325%

CCC1CCCCN1C(=O)Cn1nc(-c2ccc(C)s2)cc(N)c1=O (stereo not given)
cytotoxicity at 10 µM: 2.64%

CCN(CC)c1ncc2c(O)nc(C3CCNCC3)cc2n1
cytotoxicity at 10 µM: 14.7%

COc1ccccc1NC(=O)C1(c2ccccc2)CCOCC1
cytotoxicity at 10 µM: 7.59%

COCC(=O)N1CCN(C)C(=O)C(Cc2ccc(-c3cccs3)cc2)C1 (stereo not given)
cytotoxicity at 10 µM: 1.74%

CC(=O)N1Cc2ccccc2OC2(CCN(C(=O)C3CCOC3)CC2)C1 (stereo not given)
cytotoxicity at 10 µM: 0.146%

O=C(Cc1cccc(O)c1)N1CCCC(O)(CN2CCOCC2)CC1 (stereo not given)
cytotoxicity at 10 µM: -3.28%

CC(C)(C)c1cc(NC(=O)CN(Cc2ccco2)Cc2cccs2)on1
cytotoxicity at 10 µM: 11.2%

Cc1noc(CNC(=O)NCC2(C)CCCc3ccccc32)n1 (stereo not given)
cytotoxicity at 10 µM: -1.17%

CCOc1cc(CNC(=O)CNC(=O)CC2CCCCC2)ccn1
cytotoxicity at 10 µM: 6.81%

CC(C)c1cnc(CN2CCCC(c3ccn[nH]3)C2)o1 (stereo not given)
cytotoxicity at 10 µM: -4.01%

CS(=O)(=O)CCSC1CCN(c2ccccc2F)C1=O (stereo not given)
cytotoxicity at 10 µM: -7.68%

COCCn1cc(C(=O)N2CCCC2c2cnn(C)c2)ccc1=O (stereo not given)
cytotoxicity at 10 µM: 5.92%

COc1ccccc1N1CCC(CNS(=O)(=O)c2cccs2)C1 (stereo not given)
cytotoxicity at 10 µM: 5.66%

c1ccc(C2CN(CCc3ccncc3)CCO2)cc1 (stereo not given)
cytotoxicity at 10 µM: -8.85%

Cc1c(C(C)NC(=O)Nc2ccc(F)c(F)c2)cnn1C (stereo not given)
cytotoxicity at 10 µM: -46.8%

CCN(CCN1CCCCCC1)C(=O)COc1cccnc1
cytotoxicity at 10 µM: 12.6%

CCCc1cc(C(=O)N(Cc2cccnc2)Cc2cccnc2)[nH]n1
cytotoxicity at 10 µM: -5.79%

CC1(C)CC(CN2CCC3(CCC(=O)N(C4CCC4)C3)CC2)CCO1 (stereo not given)
cytotoxicity at 10 µM: 0.986%

Cc1cccnc1CNC(=O)CC1C(=O)NCCN1CC(C)(C)C (stereo not given)
cytotoxicity at 10 µM: 5.48%

CN(C)C(C(=O)NCC1(N(C)C)CCOCC1)c1ccccc1F (stereo not given)
cytotoxicity at 10 µM: 2.2%

CCn1nc(C)cc1C(=O)NCc1nc(C)cc(C)n1
cytotoxicity at 10 µM: -0.745%

Cc1noc(C2CCCCN2C(=O)C2CCN(C(C)C)CC2)n1 (stereo not given)
cytotoxicity at 10 µM: -4.62%

O=C1NCC2(CCCN(C(=O)c3c[nH]nc3-c3cccs3)C2)O1 (stereo not given)
cytotoxicity at 10 µM: 8.32%

CC(C)n1cnnc1CN(C)CC1CCOC1 (stereo not given)
cytotoxicity at 10 µM: 11.3%

CN(C(=O)CSc1ccccn1)C1CCCN(CCc2ccccc2)C1 (stereo not given)
cytotoxicity at 10 µM: -4.46%

COCc1ccc(C(=O)N2CCCN(c3ccc(F)cc3)CC2)s1
cytotoxicity at 10 µM: -8.92%

Cc1oc(-c2ccc(F)cc2)nc1CN1CCOCS1(=O)=O
cytotoxicity at 10 µM: 4.57%

Cc1ccc(OCC(=O)NS(=O)(=O)c2c(C)noc2C)cc1C
cytotoxicity at 10 µM: -1.96%

Cc1cc(C)c(CNC(=O)N(C)CC2CCCCO2)c(=O)[nH]1 (stereo not given)
cytotoxicity at 10 µM: -8.93%

COC1CCN(C(=O)Cc2csc(-c3ncccn3)n2)CC1
cytotoxicity at 10 µM: -12.6%

COc1cccc(C2CCCN2Cc2nc3c(cnn3C)c(=O)[nH]2)c1 (stereo not given)
cytotoxicity at 10 µM: -4.35%

COc1c(C)cnc(CN2CCCCC2Cn2nc(C)nc2C)c1C (stereo not given)
cytotoxicity at 10 µM: -0.627%

CNC(=O)CS(=O)(=O)Cc1cc(Cl)c2c(c1)OCCCO2
cytotoxicity at 10 µM: -5.61%

Cc1ccc(-c2cc(C3CCNCC3)nc(C)n2)cc1
cytotoxicity at 10 µM: 9.63%

CCn1ccc2ccnc(CC3CN(C(=O)Cn4ccnc4C)C3)c21
cytotoxicity at 10 µM: -5.87%

c1cc2c(cc1CN1CC[C@H]3[C@H]1CCN3CC1CC1)OCO2
cytotoxicity at 10 µM: 1.67%

Cn1cccc1C(=O)N1C[C@H]2CN(Cc3cccc(F)c3)C[C@H]2C1
cytotoxicity at 10 µM: -1.1%

O=C(NCC1CC1)C1CCC2(CCN(C(=O)c3cccnc3)CC2)O1 (stereo not given)
cytotoxicity at 10 µM: 3.59%

CC[C@@H]1N(Cc2ccco2)CCC[C@]12CCC(=O)N2C
cytotoxicity at 10 µM: -0.00736%

Cc1ccc(CN2CCc3[nH]nc(C(=O)N(C)C)c3C2)o1
cytotoxicity at 10 µM: 0.081%
